From ChEMBL document CHEMBL1138189 (J Med Chem, 2006)
pIC50, pKi: −log10 of the molar value. Values joined by “and” are separate entries in the source; they are usually repeats but may differ in a detail not shown here. Identical values can stand only once.

Tests used:
[1] = target: T1, Adenosine receptor A2b (Homo sapiens) (UniProt P29275); test: Inhibition of NECA-stimulated cAMP accumulation in CHO cells expressing human adenosine A2B receptor at 1 uM; format: functional, cell-based
T1 sequence (whole entry): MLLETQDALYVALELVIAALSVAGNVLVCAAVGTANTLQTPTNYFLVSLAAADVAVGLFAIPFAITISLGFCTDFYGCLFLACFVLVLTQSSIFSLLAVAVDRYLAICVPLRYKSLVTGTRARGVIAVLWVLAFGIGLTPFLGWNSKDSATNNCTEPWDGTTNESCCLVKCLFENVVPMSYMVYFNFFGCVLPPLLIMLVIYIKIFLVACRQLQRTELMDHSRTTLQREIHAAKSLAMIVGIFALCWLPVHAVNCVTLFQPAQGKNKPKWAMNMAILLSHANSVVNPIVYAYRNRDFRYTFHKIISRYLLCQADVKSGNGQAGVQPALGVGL

Adenosine receptor A1 = target: T2, Adenosine receptor A1 (Homo sapiens, UniProt P30542); test: Displacement of [3H]DPCPX from human adenosine A1 receptor expressed in CHO cells; format: cell-based
T2 sequence (P30542 whole entry): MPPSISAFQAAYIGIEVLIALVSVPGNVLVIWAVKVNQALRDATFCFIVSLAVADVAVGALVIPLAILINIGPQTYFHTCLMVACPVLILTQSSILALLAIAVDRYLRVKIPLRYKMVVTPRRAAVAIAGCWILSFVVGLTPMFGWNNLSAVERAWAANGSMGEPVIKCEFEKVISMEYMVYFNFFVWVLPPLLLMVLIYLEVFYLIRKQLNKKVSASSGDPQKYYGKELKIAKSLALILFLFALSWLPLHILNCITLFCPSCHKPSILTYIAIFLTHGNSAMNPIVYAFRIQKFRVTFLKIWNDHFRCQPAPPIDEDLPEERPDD
How it was run: (§1)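 CHO membranes bearing recombinant human A1 receptor, in 50 mM Tris HCl pH 7.4, incubated 120 min at 25 °C with 1 nM [3H]DPCPX and 6-8 test concentrations. CHA defined nonspecific binding. Bound and free label were separated on GF/B glass-fiber filters and counted. […] Means ± SEM.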

Adenosine receptor A2b = target: T3, Adenosine receptor A2b (Homo sapiens, UniProt P29275); test: Inhibition of NECA-stimulated cAMP accumulation in CHO cells expressing human adenosine A2B receptor; format: functional, cell-based
T3 sequence (P29275 whole entry): T1 sequence (whole entry)
How it was run: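 Trypsinized A2B-transfected CHO cells (1 × 10⁶ per assay) were preincubated 10 min at 37 °C in pH 7.4 salt buffer with 2 IU/mL adenosine deaminase and Ro 20-1724, then stimulated with 100 nM NECA plus antagonist. Stopped with cold 6% TCA, ether-extracted, and cAMP measured by [3H]cAMP competition with adrenal binding protein. IC50 derived.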

Adenosine receptor A3 = target: T4, Adenosine receptor A3 (Homo sapiens, UniProt P0DMS8); test: Displacement of [3H]MRE3008-F20 from human adenosine A3 receptor expressed in HEK293 cells; format: cell-based
T4 sequence (P0DMS8 whole entry): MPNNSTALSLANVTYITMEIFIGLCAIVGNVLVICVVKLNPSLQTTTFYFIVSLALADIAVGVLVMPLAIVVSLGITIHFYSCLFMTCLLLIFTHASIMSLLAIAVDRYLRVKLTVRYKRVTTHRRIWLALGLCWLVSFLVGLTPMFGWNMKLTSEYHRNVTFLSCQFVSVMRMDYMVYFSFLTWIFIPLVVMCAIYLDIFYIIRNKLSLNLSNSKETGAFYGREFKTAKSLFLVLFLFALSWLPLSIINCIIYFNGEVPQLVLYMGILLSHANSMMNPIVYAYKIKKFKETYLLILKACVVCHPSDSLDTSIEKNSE
How it was run: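 Assays ran in duplicate with 1 nM [3H]MRE3008-F20 on human A3 receptor membranes in 50 mM Tris HCl, 10 mM MgCl2, pH 7.4, at 6-8 ligand concentrations, for 120 min at 4 °C. Bound label was separated by GF/B filtration and counted. Means ± SEM.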

[2] = target: Adenosine receptors; A2a & A3 (Homo sapiens) (UniProt P0DMS8+P29274); test: Selectivity for human adenosine A3 over human adenosine A2A receptor; format: protein assay
Chain of Adenosine receptors; A2a & A3 (Homo sapiens) (P29274 whole entry, looked up, one chain of several): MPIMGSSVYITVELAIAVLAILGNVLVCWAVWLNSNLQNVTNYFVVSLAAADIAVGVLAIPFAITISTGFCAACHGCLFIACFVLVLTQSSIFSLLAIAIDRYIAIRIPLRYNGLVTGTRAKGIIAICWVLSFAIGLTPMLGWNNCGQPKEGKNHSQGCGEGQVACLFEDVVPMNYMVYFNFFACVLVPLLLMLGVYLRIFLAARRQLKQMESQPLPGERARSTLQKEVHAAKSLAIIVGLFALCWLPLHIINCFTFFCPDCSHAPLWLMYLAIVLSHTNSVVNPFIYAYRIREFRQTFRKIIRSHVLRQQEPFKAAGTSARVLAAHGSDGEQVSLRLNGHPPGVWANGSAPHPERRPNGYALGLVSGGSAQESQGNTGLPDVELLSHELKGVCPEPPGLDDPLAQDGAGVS

Adenosine receptor A2a = Adenosine receptor A2a (Homo sapiens, UniProt P29274); test: Displacement of [3H]ZM-241385 from human adenosine A2A receptor expressed in HEK293 cells; format: cell-based
Chain of Adenosine receptor A2a (P29274 whole entry): as the sequence (P29274 whole entry, looked up, one chain of several) above
How it was run: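 Human A2A receptor membranes in 50 mM Tris HCl, 10 mM MgCl2, pH 7.4, competed against [3H]-ZM241385 at 6-8 test concentrations for 60 min at 25 °C. NECA defined nonspecific binding. Bound label was collected on glass-fiber filters by filtration and counted. Means ± SEM.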

[3] = target: Adenosine receptors; A1 & A3 (Homo sapiens) (UniProt P30542+P0DMS8); test: Selectivity for human adenosine A3 over human adenosine A1 receptor; format: protein assay
[4] = target: T5, Adenosine receptor A1 (Homo sapiens) (UniProt P30542); test: Inhibition of [3H]DPCPX binding to human adenosine A1 receptor expressed in CHO cells at 1 uM; format: cell-based; how it was run: as §1
T5 sequence (whole entry): T2 sequence (P30542 whole entry)

Row | Structure (SMILES) | inhibition [1] | pKi (Adenosine receptor A1) | pIC50 (Adenosine receptor A2b) | pKi (Adenosine receptor A3) | Ratio Ki [2] | pKi (Adenosine receptor A2a) | Ratio Ki [3] | inhibition [4] | pIC50 (Adenosine receptor A2b; cho)
1 | Cn1cc2c(nc(NC(=O)Nc3ccncc3)n3nc(-c4ccco4)nc23)n1 [listing 1 of 3 here] | 12% and 20% |  |  |  |  |  |  |  | 
2 | Cn1cc2c(nc(NC(=O)Nc3ccc[n+](C)c3)n3nc(-c4ccco4)nc23)n1 |  | 6.48 | 6.61 | 8.28 | 8 | 7.38 | 62 |  | 
3 | Cn1cc2c(nc(NC(=O)Nc3cc4ccccc4o3)n3nc(-c4ccco4)nc23)n1 |  | < 6.00 | 6.60 | 7.92 | 5 | 7.22 | > 83 | 22% | 
4 | Cn1cc2c(nc(NC(=O)Nc3cccc[n+]3[O-])n3nc(-c4ccco4)nc23)n1 |  | 6.10 | 6.49 | 8.46 | 31 | 6.96 | 228 |  | 
5 | Cn1cc2c(nc(NC(=O)Nc3ccncc3)n3nc(-c4ccco4)nc23)n1 [listing 2 of 3 here] |  | 6.59 |  |  |  | 7.19 |  |  | < 6.00
6 | Cn1cc2c(nc(NC(=O)Nc3ccccn3)n3nc(-c4ccco4)nc23)n1 [listing 1 of 3 here] | 20% and 16% |  |  |  | 360 and 400 |  | 530 and 600 |  | 
7 | Cn1cc2c(nc(NC(=O)Nc3ccoc3)n3nc(-c4ccco4)nc23)n1 | 4% | < 6.00 | < 6.00 | 7.96 | 36 | 6.40 | > 90 | 20% | 
8 | Cn1cc2c(nc(NC(=O)Nc3cccnc3)n3nc(-c4ccco4)nc23)n1 [listing 1 of 3 here] |  | 6.61 | < 6.00 | 9.26 |  | 6.81 |  |  | 
9 | Cn1cc2c(nc(NC(=O)Nc3ccco3)n3nc(-c4ccco4)nc23)n1 | 8% | < 6.00 | < 6.00 | 7.80 | 22 | 6.46 | > 62.5 | 25% | 
10 | Cn1cc2c(nc(NC(=O)Nc3cc[n+](C)cc3)n3nc(-c4ccco4)nc23)n1 | 6% | < 6.00 | < 6.00 | 7.55 | 10 | 6.55 | > 36 | 20% | 
11 | Cn1cc2c(nc(NC(=O)Nc3ccc4ccccc4n3)n3nc(-c4ccco4)nc23)n1 | 17% | < 6.00 | < 6.00 | 6.96 | 7.3 | 6.09 | > 9 | 12% | 
12 | Cn1cc2c(nc(NC(=O)Nc3ccncc3)n3nc(-c4ccco4)nc23)n1 [listing 3 of 3 here] |  | 6.45 | < 6.00 |  |  | 6.96 |  |  | 
13 | Cc1ccc(NC(=O)Nc2nc3nn(C)cc3c3nc(-c4ccco4)nn23)s1 | 20% | < 6.00 | < 6.00 | 8.00 | 92 | 6.04 | > 100 | 10% | 
14 | Cn1cc2c(nc(NC(=O)Nc3cc[n+]([O-])cc3)n3nc(-c4ccco4)nc23)n1 | 12% | < 6.00 | < 6.00 | 7.68 | 7.3 | 6.82 | > 47 | 35% | 
15 | Cn1cc2c(nc(NC(=O)Nc3ccccn3)n3nc(-c4ccco4)nc23)n1 [listing 2 of 3 here] |  | 6.58 | < 6.00 | 9.30 |  | 6.74 |  |  | 
16 | Cn1cc2c(nc(NC(=O)Nc3cccnc3)n3nc(-c4ccco4)nc23)n1 [listing 2 of 3 here] |  | 6.64 |  | 9.36 |  | 6.90 |  |  | < 6.00
17 | Cc1sccc1NC(=O)Nc1nc2nn(C)cc2c2nc(-c3ccco3)nn12 | 31% | < 6.00 | < 6.00 | 8.46 | 117 | 6.39 | > 286 | 24% | 
18 | Cn1cc2c(nc(NC(=O)Nc3cccnc3)n3nc(-c4ccco4)nc23)n1 [listing 3 of 3 here] | 18% and 24% |  |  |  | 281 and 284 |  | 445 and 522 |  | 
19 | Cn1cc2c(nc(NC(=O)Nc3ccccn3)n3nc(-c4ccco4)nc23)n1 [listing 3 of 3 here] |  | 6.68 |  | 9.46 |  | 6.85 |  |  | < 6.00
20 | Cn1cc2c(nc(NC(=O)Nc3ccc[n+]([O-])c3)n3nc(-c4ccco4)nc23)n1 |  | 6.26 | 6.59 | 8.00 | 7.5 | 7.12 | 55 |  | 
21 | Cn1cc2c(nc(NC(=O)Nc3cccc[n+]3C)n3nc(-c4ccco4)nc23)n1 |  | 6.40 | 6.55 | 8.89 | 49 | 7.19 | 307 |  | 
